Experimental data reported in ChEMBL document CHEMBL3745688, “Discovery of novel hybrids of diaryl-1,2,4-triazoles and caffeic acid as dual inhibitors of cyclooxygenase-2 and 5-lipoxygenase for cancer therapy” (Eur J Med Chem, 2016).

Key:
[1] = target: T1, Prostaglandin G/H synthase 2 (Rattus norvegicus, UniProt P35355); assay: Inhibition of COX2 in rat abdominal macrophages assessed as PGE2 production pretreated for 30 mins followed by addition of 10 uM arachidonic acid as substrate for 20 mins by EIA
T1 sequence (P35355 whole entry): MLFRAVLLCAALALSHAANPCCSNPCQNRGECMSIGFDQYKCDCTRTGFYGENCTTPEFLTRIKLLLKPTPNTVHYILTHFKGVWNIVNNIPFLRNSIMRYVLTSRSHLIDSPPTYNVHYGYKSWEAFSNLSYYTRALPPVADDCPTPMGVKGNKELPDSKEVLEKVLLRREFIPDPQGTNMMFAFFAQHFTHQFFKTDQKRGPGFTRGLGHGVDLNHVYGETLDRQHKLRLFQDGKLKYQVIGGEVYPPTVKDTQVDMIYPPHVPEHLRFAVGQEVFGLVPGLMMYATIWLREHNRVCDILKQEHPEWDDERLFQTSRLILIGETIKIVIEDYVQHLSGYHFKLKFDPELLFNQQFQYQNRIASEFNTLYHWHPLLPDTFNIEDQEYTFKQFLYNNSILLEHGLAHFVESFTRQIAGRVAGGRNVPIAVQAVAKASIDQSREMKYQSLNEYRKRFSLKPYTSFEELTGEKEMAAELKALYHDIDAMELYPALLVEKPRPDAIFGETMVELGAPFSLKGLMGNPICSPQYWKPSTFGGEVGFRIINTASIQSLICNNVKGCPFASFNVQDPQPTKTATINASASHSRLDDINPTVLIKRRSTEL

[2] = target: T2, Prostaglandin G/H synthase 1 (Bos taurus, UniProt O62664); assay: Inhibition of COX1 in calf endotheliocyte assessed as 6keto-PGF1alpha production pretreated for 20 mins followed by addition of 10 uM arachidonic acid as substrate for 20 mins by radioimmuno assay
T2 sequence (O62664 whole entry): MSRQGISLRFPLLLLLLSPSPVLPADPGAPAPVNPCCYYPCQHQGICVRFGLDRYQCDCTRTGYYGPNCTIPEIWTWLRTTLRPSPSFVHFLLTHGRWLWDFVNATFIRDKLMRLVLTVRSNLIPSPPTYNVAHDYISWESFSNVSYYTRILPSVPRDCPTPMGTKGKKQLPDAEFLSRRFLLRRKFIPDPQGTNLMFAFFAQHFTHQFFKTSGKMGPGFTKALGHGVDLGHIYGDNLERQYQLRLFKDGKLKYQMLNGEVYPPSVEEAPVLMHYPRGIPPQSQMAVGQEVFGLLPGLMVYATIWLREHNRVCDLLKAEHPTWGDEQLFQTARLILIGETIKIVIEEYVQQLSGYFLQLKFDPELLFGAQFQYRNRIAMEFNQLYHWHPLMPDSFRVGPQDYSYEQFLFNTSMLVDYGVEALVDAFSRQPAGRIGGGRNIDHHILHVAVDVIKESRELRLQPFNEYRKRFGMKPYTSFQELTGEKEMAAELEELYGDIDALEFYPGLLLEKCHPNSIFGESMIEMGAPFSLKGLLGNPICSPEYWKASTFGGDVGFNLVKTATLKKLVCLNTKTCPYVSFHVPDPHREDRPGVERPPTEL
Procedure, shortened: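 Endothelial cells from neonatal calf thoracic aorta plated at 1.0×10^6 in DMEM with 10% FBS and grown 24 h at 37 °C in 5% CO₂. Compound or DMSO added for 20 min, then arachidonic acid (10 μM) for another 20 min. 6-keto-PGF1α in the medium quantified by radioimmunoassay. IC50 is the mean of four determinations.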

Mus musculus [3] = assay: Toxicity in mouse xenografted with B16F10 cells assessed as body weight at 40 mg/kg, iv measured after 25 days (reference value: 28.1 +/- 1.7 g); type: organism-based, B16-F10; details: in vivo, 600 h
Procedure, shortened: (§1)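 B16-F10 cells implanted subcutaneously in the right oxter of ICR mice weighing 18-22 g. After 7 days, animals weighed and randomized into groups of 10. Dosed intravenously with vehicle (saline with 1% DMSO/2% poloxamer, 0.4 ml/mouse), 40 mg/kg test agent, or 5-FU 20 mg/kg. Killed on day 25 after implantation. Tumors excised and weighed; inhibition = (1 − treated/vehicle mean tumor weight)×100; body weights recorded at start and end.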

A549 = assay: Antiproliferative activity against human A549 cells after 72 hrs by MTT assay; type: functional, cell-based; details: A549, 72 h
Procedure, shortened: (§2)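 Cells seeded at 5×10^4/well, grown 24 h at 37 °C in 5% CO₂, then exposed to compounds dissolved in DMSO at a range of concentrations for 72 h. MTT (5 mg/mL in PBS) added for 4 h, then OD read at 570 nm. IC50 taken from dose-response curves, mean ± S.D. of three independent experiments.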

[4] = target: T3, Polyunsaturated fatty acid 5-lipoxygenase (Rattus norvegicus, UniProt P12527); assay: Inhibition of 5-LOX in Sprague-Dawley rat leukocytes assessed as A23187 stimulated LTB4 production pretreated for 30 mins followed by addition of A23187 for 30 mins by EIA; type: cell-based
T3 sequence (P12527 whole entry): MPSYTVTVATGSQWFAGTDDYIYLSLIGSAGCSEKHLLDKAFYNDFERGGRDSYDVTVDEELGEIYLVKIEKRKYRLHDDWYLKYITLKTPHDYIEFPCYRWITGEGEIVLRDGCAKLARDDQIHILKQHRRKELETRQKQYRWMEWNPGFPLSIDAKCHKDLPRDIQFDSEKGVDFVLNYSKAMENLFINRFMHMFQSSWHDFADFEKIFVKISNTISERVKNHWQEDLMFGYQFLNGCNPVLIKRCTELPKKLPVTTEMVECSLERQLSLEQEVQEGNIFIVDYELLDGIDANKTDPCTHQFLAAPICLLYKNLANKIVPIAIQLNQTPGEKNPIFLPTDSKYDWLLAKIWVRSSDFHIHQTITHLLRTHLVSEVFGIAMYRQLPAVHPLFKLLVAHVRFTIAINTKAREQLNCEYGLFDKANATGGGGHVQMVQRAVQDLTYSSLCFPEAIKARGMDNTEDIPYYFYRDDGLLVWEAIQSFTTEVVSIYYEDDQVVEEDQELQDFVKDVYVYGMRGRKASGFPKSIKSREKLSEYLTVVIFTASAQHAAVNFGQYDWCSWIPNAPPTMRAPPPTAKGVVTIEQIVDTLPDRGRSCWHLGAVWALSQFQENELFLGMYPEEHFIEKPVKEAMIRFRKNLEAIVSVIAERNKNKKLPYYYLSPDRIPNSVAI
Procedure, shortened: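 Rat peritoneal leukocytes collected from Sprague-Dawley rats primed i.p. with 0.2% glycogen (20 mL/kg). Cells in Hanks solution plated at 1.0×10^6/well and held 10 min at 37 °C. Pretreated 30 min with L-cysteine (10 mM), indomethacin (1 mg/L) and compound or DMSO. A23187 added for 30 min. LTB4 in the clarified supernatant measured by EIA; % inhibition from OD; IC50 by Bliss method.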

[5] = Antiproliferative activity against mouse B16F10 cells after 72 hrs by MTT assay; type: functional, cell-based; details: B16-F10, 72 h; procedure, shortened: as §2
[6] = Antitumor activity against mouse B16F10 cells xenografted in mouse assessed as inhibition of tumor growth at 40 mg/kg, iv after 25 days; type: functional; details: B16-F10, iv, 600 h; procedure, shortened: as §1
[7] = Antiproliferative activity against human PC3 cells after 72 hrs by MTT assay; type: functional, cell-based; details: PC-3, 72 h; procedure, shortened: as §2
[8] = Antiproliferative activity against human Caco2 cells after 72 hrs by MTT assay; type: functional, cell-based; details: Caco-2, 72 h; procedure, shortened: as §2
[9] = Selectivity index, ratio of IC50 for rat COX2 to IC50 for calf COX1
Procedure, shortened: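 Ratio of COX-2 IC50 to COX-1 IC50. COX-2 was measured in rat peritoneal macrophages: 1.0×10^6/well in RPMI 1640 with 5% FCS, grown 24 h, COX-1 inactivated with 1 mM aspirin, COX-2 induced with LPS 1 µg/mL for 6 h, compound added for 30 min, then arachidonic acid 10 µM for 20 min, PGE2 read by EIA. COX-1 was measured in calf aortic endothelial cells by 6-keto-PGF1α radioimmunoassay.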

Mus musculus [10] = assay: Toxicity in mouse xenografted with B16F10 cells assessed as body weight at 20 mg/kg, iv measured after 25 days (reference value: 28.1 +/- 1.7 g); type: organism-based, B16-F10; details: in vivo, 600 h
[11] = Antitumor activity against mouse B16F10 cells xenografted in mouse assessed as inhibition of tumor growth at 20 mg/kg, iv after 25 days; type: functional; details: B16-F10, iv, 600 h
[12] = target: T4, Prostaglandin G/H synthase 2 (Homo sapiens, UniProt P35354); assay: Inhibition of COX-2 (unknown origin)
T4 sequence (P35354 whole entry): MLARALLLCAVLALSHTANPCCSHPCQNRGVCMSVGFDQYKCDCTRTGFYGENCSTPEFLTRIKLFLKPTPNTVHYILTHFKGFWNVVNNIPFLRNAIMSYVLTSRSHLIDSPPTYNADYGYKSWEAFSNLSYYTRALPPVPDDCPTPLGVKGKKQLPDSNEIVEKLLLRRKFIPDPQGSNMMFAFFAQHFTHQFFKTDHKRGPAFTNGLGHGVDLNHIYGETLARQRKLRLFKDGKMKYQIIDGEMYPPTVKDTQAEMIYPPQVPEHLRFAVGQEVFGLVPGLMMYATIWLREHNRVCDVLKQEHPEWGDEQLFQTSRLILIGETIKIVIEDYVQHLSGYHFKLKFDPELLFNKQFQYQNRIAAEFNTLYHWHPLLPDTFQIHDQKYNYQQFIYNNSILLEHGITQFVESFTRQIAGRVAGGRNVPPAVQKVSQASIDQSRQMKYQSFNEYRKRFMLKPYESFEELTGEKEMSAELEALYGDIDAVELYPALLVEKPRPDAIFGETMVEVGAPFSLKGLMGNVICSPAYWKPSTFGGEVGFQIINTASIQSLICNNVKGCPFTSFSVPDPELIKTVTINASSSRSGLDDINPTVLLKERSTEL

**Q.** Which IC50 [1] does the source give for COc1cc(/C=C/C(=O)OCCSc2nc(-c3ccc(S(C)(=O)=O)cc3)n(-c3ccc(C(F)(F)F)cc3)n2)ccc1O here?
**A.** 0.21 µM

**Q.** And the IC50 [2]?
**A.** 20.5 µM

**Q.** What about the Activity (Mus musculus [3]) of the same compound?
**A.** 26.3 g

**Q.** And the IC50 (A549)?
**A.** 6.78 µM

**Q.** What about the IC50 [4] of the same compound?
**A.** 0.81 µM

**Q.** And the IC50 [5]?
**A.** 8.65 µM

**Q.** And the inhibition in vivo at 40 mg/kg [6]?
**A.** 58.9%

**Q.** And the IC50 [7]?
**A.** 7.46 µM

**Q.** What about the IC50 [8] of the same compound?
**A.** 9.05 µM

**Q.** What about the Ratio IC50 [9] of the same compound?
**A.** 0.01

**Q.** What does the source list for CS(=O)(=O)c1ccc(-c2nc(SCCCNC(=O)/C=C/c3ccc(O)c(O)c3)nn2-c2ccc(F)cc2)cc1?
**A.** IC50 [1]: 0.12 µM; IC50 [2]: 13.2 µM; IC50 (A549): 22.1 µM; IC50 [4]: 0.71 µM; IC50 [5]: 18.7 µM; IC50 [7]: 23.1 µM; IC50 [8]: 20.9 µM; Ratio IC50 [9]: 0.009

**Q.** With O=c1[nH]cc(F)c(=O)[nH]1 [FLUOROURACIL] as the compound, how does the Activity (Mus musculus [10]) read?
**A.** 26 g

**Q.** And the inhibition in vivo at 20 mg/kg [11]?
**A.** 68.2%

**Q.** What does the source list for CS(=O)(=O)c1ccc(-c2nc(SCCCOC(=O)/C=C/c3ccccc3)nn2-c2ccc(Br)cc2)cc1?
**A.** IC50 [1]: 0.42 µM; IC50 [2]: 45.7 µM; IC50 (A549): 22.3 µM; IC50 [4]: 1.3 µM; IC50 [5]: 19.4 µM; IC50 [7]: 21.9 µM; IC50 [8]: 24.6 µM; Ratio IC50 [9]: 0.009

**Q.** With CSc1nc(-c2ccc(S(N)(=O)=O)cc2)n(-c2ccc(Cl)cc2)n1 as the compound, how does the IC50 [12] read?
**A.** 0.37 µM

**Q.** What about the IC50 (A549) of the same compound?
**A.** 29.5 µM

**Q.** What about the IC50 [5] of the same compound?
**A.** 32.3 µM

**Q.** And the IC50 [7]?
**A.** 37.5 µM

**Q.** And the IC50 [8]?
**A.** 41.2 µM
